Results taken from ChEMBL document CHEMBL1146145, “Isobrassinin and its analogues: novel types of antiproliferative agents” (Bioorg Med Chem Lett, 2006).

What was measured:
Conditions in all cases: read-out: Inhibition
[1] = Cytotoxicity against human HeLa cells at 30 uM; assay type: cell-based
Summary of the method: (§1)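 MTT assay. Human HeLa (cervix adenocarcinoma), MCF7 (breast adenocarcinoma) and A431 (squamous skin carcinoma) cells were grown in minimal essential medium with 10% foetal bovine serum, antibiotic–antimycotic agents and non-essential amino acids, then seeded in 96-well plates. On day 2 the medium was replaced with compound-containing medium (DMSO final ≤0.1%). Exposure lasted 72 h, followed by 4 h MTT and DMSO solubilization of the formazan.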

[2] = Cytotoxicity against human MCF7 cells at 30 uM; assay type: cell-based; summary of the method: as §1
[3] = Cytotoxicity against human A431 cells at 30 uM; assay type: cell-based, A-431; summary of the method: as §1

SMILES	cytotoxicity at 30 µM [1] [%]	cytotoxicity at 30 µM [2] [%]	cytotoxicity at 30 µM [3] [%]
S=C(NCc1cc2ccccc2[nH]1)SCc1ccccc1	76.1	89	70.7
S=C(NCc1cc2ccccc2[nH]1)Nc1ccccc1	50	57.4	45.7
c1ccc(CSC2=NCc3[nH]c4ccccc4c3S2)cc1	45.8	37.3	–
CNC(=S)NCc1cc2ccccc2[nH]1	< 10	< 10	< 10
CSC(=S)NCc1c[nH]c2ccccc12 [BRASSININ]	25.2	21.5	–
CSC(=S)NCc1cc2ccccc2[nH]1 [ISOBRASSININ]	83.6	86.2	78.6
CSC1=NCc2[nH]c3ccccc3c2S1 [ISOCYCLOBRASSININ]	44.5	< 10	< 10
